Assay results taken from paper PMC3398245 (Analytical Biochemistry, 2012).

How the values were obtained:
GST-RIP1 kinase domain [1] = target: T1, GST-RIP1 kinase domain (Homo sapiens, UniProt Q13546); assay: FP competition assay with fluorescein-Nec-1; format: binding; conditions: competition with 50 nM 20, 2.6 µM GST-RIP1, 3% DMSO
T1 sequence (Q13546 8-327): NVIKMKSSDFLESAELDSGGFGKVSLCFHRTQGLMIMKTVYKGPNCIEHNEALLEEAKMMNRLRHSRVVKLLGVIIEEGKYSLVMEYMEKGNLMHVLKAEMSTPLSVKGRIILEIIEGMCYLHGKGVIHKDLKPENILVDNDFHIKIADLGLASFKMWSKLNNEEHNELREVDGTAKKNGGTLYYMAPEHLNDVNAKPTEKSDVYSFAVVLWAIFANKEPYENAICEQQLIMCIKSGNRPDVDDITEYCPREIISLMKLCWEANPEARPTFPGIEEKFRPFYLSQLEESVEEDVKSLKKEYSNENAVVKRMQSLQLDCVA

GST-RIP1 kinase domain [2] = target: T1, GST-RIP1 kinase domain; assay: FP competition assay with fluorescein-Nec-3; format: binding; conditions: competition with 50 nM 26, 3.4 µM GST-RIP1, 3% DMSO
Method in brief: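 Human RIP1 kinase domain (aa 8–327) as a GST fusion, expressed in baculovirus-infected Sf9 cells and purified by glutathione affinity and gel filtration. Tracer (50 nM) preincubated 5 min with 3.4 µM protein. Test compound titrated 0–100 µM at 3% final DMSO, then 10 min incubation. FP read at ex 485/em 535 nm in mP. IC50 from nonlinear variable-slope fit.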

| SMILES | IC50 (GST-RIP1 kinase domain [1]) [µM] | IC50 (GST-RIP1 kinase domain [2]) [µM] |
| --- | --- | --- |
| CN1C(=O)C(Cc2c[nH]c3ccccc23)NC1=S (stereo not shown) [Compound 1] | 9.9 ± 0.6 | 7 ± 0.7 |
| COc1ccc2c(c1)C1=NN(C(C)=O)C(c3ccc(F)cc3)C1CC2 (stereo not shown) [Compound 7] | 10.7 ± 1.8 | 3.9 ± 0.7 |
